Hits are enriched below; roughly 3.5% of the tested compounds scored in any of these assays.
RGS4 block = inhibitors of human RGS4; HEK293 M3R/RGS4 inducible, Fluo-4 calcium flux; stronger effect = higher value; triggered by carbachol at its EC20; B-score at 10 µM; actives 0.45% (n = 310,000); AID 463165;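 active = B-score, a plate-corrected calcium signal, over three deviations above library mean, with baseline fluorescence within five deviations of library mean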;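 also: RGS4 expression induced by doxycycline in cells with stable M3 receptor; B-score is computed from the integrated fluorescence ratio over baseline after carbachol; higher B-score means a larger calcium signal and so more RGS4 inhibition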
Target sequence (P49798 whole entry, looked up): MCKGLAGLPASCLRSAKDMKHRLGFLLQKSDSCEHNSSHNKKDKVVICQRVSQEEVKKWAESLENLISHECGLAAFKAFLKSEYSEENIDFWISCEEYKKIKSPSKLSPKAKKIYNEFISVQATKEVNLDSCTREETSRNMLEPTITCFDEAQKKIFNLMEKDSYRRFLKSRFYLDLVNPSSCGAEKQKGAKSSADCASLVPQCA
MrgX1 agonist = human MrgX1 receptor agonism, primary screen; MrgX1-HEK293 cells, Fluo-4 calcium fluorescence, agonist mode; stronger effect = higher value; B-score at 10 µM; actives 0.44% (n = 310,000); AID 588627;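 active = calcium response B-score plate-corrected fluorescence ratio at least 3 library SD, with starting fluorescence B-score inside 5 SD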
Target sequence (Q96LB2 whole entry, looked up): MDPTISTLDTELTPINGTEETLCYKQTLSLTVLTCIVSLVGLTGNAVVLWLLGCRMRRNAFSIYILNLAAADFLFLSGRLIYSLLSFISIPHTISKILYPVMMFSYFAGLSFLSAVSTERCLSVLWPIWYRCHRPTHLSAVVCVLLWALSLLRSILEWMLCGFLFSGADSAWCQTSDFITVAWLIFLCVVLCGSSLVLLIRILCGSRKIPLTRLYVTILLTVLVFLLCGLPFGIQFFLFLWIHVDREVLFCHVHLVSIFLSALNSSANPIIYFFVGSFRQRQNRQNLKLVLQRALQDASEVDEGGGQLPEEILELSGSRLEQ
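Test system: HEK293 cells stably expressing human MrgX1 receptor; amount: 15,000 cells per well; doses: compound delivered in addition one of three; times: overnight plating before 1 h dye loading; detection: Fluo-4 NW calcium-flux fluorescence, kinetic read; read-out basis: B-scored fluorescence response ratio; controls: positive and negative controls per plate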
RGS4 pot = potentiators or activators of RGS4; HEK293 M3R/inducible RGS4, carbachol calcium flux Fluo4; stronger effect = lower value; B-score at 10 µM; actives 0.92% (n = 310,000); AID 463111;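 active = B-score of the integrated calcium signal more than 4 SD below the library mean, with starting fluorescence not abnormally high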;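 also: negative B-score means reduced calcium response which marks RGS4 activation or potentiation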
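System – HEK293 FlpIn-TREx cells, stable M3R, doxycycline-inducible RGS4 · Reagent – ECmax carbachol challenge · Times – compound preincubation 20 min at room temperature before agonist · Technique – Fluo4 fluorescence kinetic imaging of calcium · Measure – B score of integrated Fluo4 ratio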
MrgX1 PAM = human MrgX1 positive allosteric modulation, primary screen | MrgX1-HEK293, Fluo-4 calcium flux, FDSS; stronger effect = higher value | B-score at 10 µM | actives 0.63% (n = 310,000) | AID 588675;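 active = plate-corrected calcium response at least 3 library SD above typical, normal starting fluorescence, not activating the receptor alone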;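 also: compound read alongside a low EC10 to EC30 dose of BAM8-22 agonist; peak minus trough fluorescence over baseline measured at the second addition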
MrgX1 antagonist = human MrgX1 receptor antagonism, primary screen; Q96LB2; MRGX1-HEK293 calcium flux, Fluo-4, BAM8-22 antagonism; stronger effect = lower value; B-score at 10 µM; actives 1.3% (n = 310,000); AID 588676;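 active = calcium-response B-score plate-corrected more than 3 library SD below zero, starting fluorescence within 5 deviations, no agonist response on first addition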;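 also: peak minus trough fluorescence over baseline after final BAM8-22 challenge near maximal dose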
MrgX1 ant reconf = human MrgX1 receptor antagonism, re-confirmation screen | actives 19% (n = 2,300) | AID 602420 | remaining BAM8-22 calcium response % of control (stronger effect = lower value), % at 10 µM | shares compounds with MrgX1 antagonist | MrgX1-HEK293, BAM8-22 calcium flux, Fluo-4; stronger effect = lower value;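 active = remaining agonist calcium response no higher than 100% minus 3 SD of agonist-only control wells, with starting fluorescence near control levels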;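 also: agonist BAM8-22 given at a near maximal EC90 to ECmax level; peak minus minimum fluorescence divided by baseline after agonist addition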
HEK293 Ca flux = activity in parental HEK293 cells lacking MrgX1 | shares compounds with MrgX1 antagonist | Fluo-4 calcium fluorescence, FDSS | fluorescence ratio F(max-min)/F0 at 10 µM | actives 2% (n = 4,000) | AID 624111;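 active = duplicate-averaged calcium fluorescence ratio at least three times the standard deviation of buffer wells, a nonspecific response in parental cells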
HEK293 Ca counter = activity in parental HEK293 cells without MrgX1; parental HEK293 calcium flux, Fluo-4 fluorescence ratio; stronger effect = higher value; AID 624114; fluorescence ratio F(max-min)/F0 at 10 µM; actives 0.4% (n = 4,000); shares compounds with MrgX1 antagonist;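 active = calcium fluorescence ratio, averaged over duplicates, at least 3 SD of the buffer-well ratio, meaning a nonspecific response in receptor-free cells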;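 also: untransfected parental HEK293 lacking MrgX1 used as counterscreen for MrgX1 allosteric activators; fluorescence change taken during the second addition on a kinetic imager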
HEK293 Ca cntr2 = activity in parental HEK293 cells lacking MrgX1 receptor. Fluo-4 calcium fluorescence (FDSS); stronger effect = higher value. fluorescence ratio F(max-min)/F0 at 10 µM. shares compounds with MrgX1 antagonist. actives 8.7% (n = 4,000);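 active = calcium fluorescence ratio at least three times the spread of buffer wells, meaning a non-specific response in parental cells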
* = called active by the depositor; i = inactive; . = not tested or not shown.

SMILES | RGS4 block | MrgX1 agonist | RGS4 pot | MrgX1 PAM | MrgX1 antagonist | MrgX1 ant reconf | HEK293 Ca flux | HEK293 Ca counter | HEK293 Ca cntr2
CCCC(=O)Nc1cc(OC)c(NC(=O)NC2CCCCC2)cc1OC | i | i | i | i | -4.6* | i | i | i | i
COc1ccc(NC(=O)Nc2cccc3ccccc23)cc1S(N)(=O)=O | i | i | i | i | i | . | . | . | .
O=C(Nc1ccc(F)cc1)Nc1ccc2c(c1)OCO2 | i | i | i | i | -4.8* | i | i | i | i
N#Cc1sc2nc(-c3ccccc3)cc(-c3ccco3)c2c1N | i | i | i | i | -10* | i | i | i | i
CCCCOc1ccc(C(O)C(CN2CCOCC2)c2ccccc2)cc1 (stereo not drawn) | i | i | i | i | i | . | . | . | .
O=C(Oc1ccc(-c2nnco2)cc1)N1CCOCC1 | i | i | i | i | -5* | i | i | i | i
COc1ccc(CNC(=O)COc2cc3c(c4oc(=O)cc(C)c24)CCC(C)(C)O3)cc1OC | i | i | i | i | -4.7* | i | i | i | i
OC[C@H]1O[C@@H](n2cnc3c(NC4CCCC4)ncnc32)[C@H](O)[C@@H]1O | i | i | i | i | i | . | . | . | .
CCOc1ccc(NC(=O)CN2CCN(S(=O)(=O)c3ccc(Cl)cc3)CC2)cc1 | i | i | i | i | -4.5* | i | i | i | i
Cc1ccc(C2(C)NC(=O)N(CC(=O)NNC(=O)c3ccoc3C)C2=O)cc1 (stereo not drawn) | i | i | i | i | i | . | . | . | .
O=C(NC(=S)Nc1ccc(F)c(Cl)c1)C1CC1 | i | i | i | i | i | . | . | . | .
COc1cc(OC)cc(C(=O)NC(C)CNc2ccc(Cl)cc2[N+](=O)[O-])c1 (stereo not drawn) | i | i | i | i | i | . | . | . | .
O=C(NC1CCCN(c2ccc(C(F)(F)F)cn2)C1)c1ccnc(Cl)c1 (stereo not drawn) | i | i | i | i | -4.9* | 84%* | i | i | i
CC1CCCC(C)N1C(=O)CSCc1ccc(Cl)cc1 (stereo not drawn) | i | i | i | i | -4.7* | i | i | i | i
O=C(CC(NC(=O)c1ccccc1Cl)c1ccccc1)NC1=NCCS1 (stereo not drawn) | i | i | i | i | -6.6* | i | i | i | i
O=C(CSc1nnc(-c2ccccc2)n1Cc1ccccc1)N1CCOCC1 | i | i | i | i | i | . | . | . | .
COCC(C)n1c(SCC(=O)NCCC2=CCCCC2)nc2ccccc2c1=O (stereo not drawn) | i | i | i | i | -6.6* | i | i | i | i
COc1cccc(/C=N/NC(=O)CSc2nnc(C)n2-c2ccccc2)c1OC | i | i | i | i | i | . | . | . | .
O=C(NCCCN1CCOCC1)c1ccccc1N1C(=O)[C@@H]2Cc3c([nH]c4ccccc34)C(c3ccc(F)cc3)N2C1=O (stereo partly drawn) | i | i | i | i | i | . | . | . | .
CC(C)C1C(C#N)=C(N)Oc2n[nH]c(C(C)(C)C)c21 (stereo not drawn) | . | i | . | i | i | . | . | . | .
Cc1cccc(NC(=O)CNC(=O)c2ccc3c(c2)OCO3)n1 | i | i | i | i | -9.4* | i | i | i | i
Cc1cccc(OCC(=O)Nc2ccc(CN3CCOCC3)cc2)c1C | i | i | i | i | -6.7* | i | i | i | i
Cc1ccc(NC(=O)CCNS(=O)(=O)c2ccccc2)cc1S(=O)(=O)N1CCOCC1 | i | i | i | i | -6.7* | i | i | i | i
CN(CCC1CCOCC1)C(=O)CC1C(=O)NCCN1Cc1ccccc1F (stereo not drawn) | i | i | i | i | i | . | . | . | .
O=C(c1ccncc1)N1N=C(c2ccc(Br)cc2)CC1c1ccccc1O (stereo not drawn) | i | i | i | i | i | . | . | . | .
SMILES | RGS4 block | MrgX1 agonist | RGS4 pot | MrgX1 PAM | MrgX1 antagonist | MrgX1 ant reconf | HEK293 Ca flux | HEK293 Ca counter | HEK293 Ca cntr2
Cc1cccc(Nc2nc(NCc3ccco3)nc(N)c2[N+](=O)[O-])c1 | i | i | i | i | i | . | . | . | .
O=C(CNC(=O)c1ccc(Br)o1)NCc1cccc(Cl)c1 | i | i | i | i | i | . | . | . | .
CC(C)N1C[C@@]23C=C[C@@H](O2)C(C(=O)OCc2ccccc2)[C@H]3C1=O (stereo partly drawn) | i | i | i | i | i | . | . | . | .
COc1ccc(CN2C3CCCC2CC(NC(=O)Nc2cccc(C)c2)C3)cc1 (stereo not drawn) | i | i | i | i | -7.9* | 72%* | i | i | i
CCN(CC)S(=O)(=O)c1ccc(NC2c3ncccc3C(=O)N2Cc2ccccc2)cc1 (stereo not drawn) | i | i | i | i | -9.3* | i | i | i | i
Cc1ccc(C(=O)Nc2cccc(C(=O)N3CCOCC3)c2)cc1Cl | i | i | i | i | i | . | . | . | .
COC(=O)c1sc(-c2ccc(C(C)(C)C)cc2)cc1NC(=O)CCC(=O)O | i | i | i | i | -6.6* | 58%* | i | i | i
CSc1nc(SCC(=O)O)c2sc3nc(-c4ccccc4)c4c(c3c2n1)CCC4 | i | . | i | . | . | . | . | . | .
CCC(=O)Nc1ccc(C(=O)NNC(=O)COc2cccc(C)c2)cc1 | i | i | i | i | i | . | . | . | .
CCOc1ccccc1C(=O)NC(C)c1ccc2c(c1)OCO2 (stereo not drawn) | i | i | i | i | -5.3* | i | i | i | i
O=C(O)CCC(=O)NCC1OCCc2ccccc21 (stereo not drawn) | i | i | i | i | -8.6* | i | i | i | i
COc1ccc(-n2nnnc2SCC(=O)c2cccc(OC)c2)cc1 | i | i | i | i | -4.6* | i | i | i | i
Nc1c(C=C2C=CC(=O)C=C2)c(=O)nc2sc(CC(=O)N3CCCC3)nn12 | i | i | i | i | i | . | . | . | .
Cc1ccc(N2C(=O)C(Cl)=C(N3CCOCC3)C2=O)c(C)c1 | i | i | i | i | i | . | . | . | .
CC(C(=O)O)N(C(=O)c1ccccc1)c1ccc(F)cc1 (stereo not drawn) | i | i | i | i | -5.5* | 81%* | i | i | i
Cc1ccc(CNC(=O)CN2CCN(c3ccc(F)cc3)CC2)cc1 | i | i | i | i | i | . | . | . | .

Bioassay records as filed in PubChem.
